According to ChEMBL document CHEMBL3526151, “Reversible disulfide formation of the glutamate carboxypeptidase II inhibitor E2072 results in prolonged systemic exposures in vivo” (Drug Metab Dispos, 2012):

Tests used:
[1] = Cmax in Sprague-Dawley rat liver at 10 mg/kg, po administered as single dose measured per gm of tissue by LC-MS/MS analysis; type: ADME, organism-based; set-up: dose 10 mg/kg, route oral
Method in brief: (§1)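 Male Sprague-Dawley rats were dosed orally with 10 mg/kg/day, either once or daily for 5 days; n = 4 per group. Blood was taken by cardiac puncture and liver, kidney, brain and sciatic nerve were collected at 0–8 h post-dose. Tissues were homogenized in PBS containing NEM at equal volume per gram. NEM-derivatized analyte was extracted with methanol and quantified by LC-MS/MS (1–5000 ng/ml). Cmax is the observed value.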

[2] = Tmax in Sprague-Dawley rat at 10 mg/kg, po administered via gavage measured under fasted conditions by LC-MS/MS analysis; type: ADME, organism-based; set-up: dose 10 mg/kg, route oral; details: in vivo
Method in brief: (§2)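 Jugular-cannulated male Sprague-Dawley rats, 280–330 g, fasted overnight to 4 h post-dose. Single dose in 50 mM HEPES-buffered saline pH 7.4, by oral gavage or as tail-vein i.v. bolus. Blood into heparin/NEM tubes at 0–24 h. Plasma measured by LC-MS/MS; noncompartmental analysis; Tmax observed; Vd = dose/(AUCinf·λz).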

[3] = Phase 2 metabolic stability in dog liver microsomes assessed as compound remaining at 10 uM measured for 1 hr by LC-MS/MS analysis in absence of cofactors; type: ADME, Canis lupus familiaris; details: read-out: Stability
Method in brief: (§3)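 Cofactor-free controls were run for each microsomal incubation: 0.5 mg/ml liver microsomes with 10 µM compound, omitting cofactors, so that cofactor-independent degradation could be measured. Samples were taken up to 1 h, quenched with acetonitrile containing internal standard, and the percent remaining was determined by LC-MS/MS.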

[4] = Volume of distribution in Sprague-Dawley rat at 0.1 mg/kg, iv administered as bolus injection measured under fasted conditions by LC-MS/MS analysis; type: ADME, organism-based; set-up: dose 0.1 mg/kg, route intravenous; details: in vivo; method in brief: as §2
[5] = Oral bioavailability in cynomolgus monkey at 5 mg/kg by LC-MS/MS analysis; type: ADME, organism-based, Macaca fascicularis; details: in vivo
Method in brief: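 Cynomolgus monkeys (n = 3) received a nominal 5 mg/kg dose in 50 mM HEPES, TCEP-treated to prevent disulfide formation. Dosing was either an IV bolus via cephalic or saphenous vein or oral. Arterial cannula blood was collected into NEM-containing heparinized tubes for up to 9 days and analyzed by LC-MS/MS. Noncompartmental analysis gave t1/2 = 0.693/λz and F% = dose-normalized mean AUCinf p.o./i.v. ×100.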

[6] = Phase 1 metabolic stability in dog liver microsomes assessed as compound remaining at 10 uM measured for 1 hr by LC-MS/MS analysis; type: ADME, Canis lupus familiaris; details: read-out: Stability
Method in brief: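 Liver microsomes (0.5 mg/ml) were incubated with 10 µM compound (final) in 100 mM potassium phosphate, pH 7.4. An NADPH-regenerating system was present: 1.3 mM NADPH, 3.3 mM glucose 6-phosphate, 3.3 mM MgCl2, 0.4 U/ml G6PDH and 50 µM sodium citrate. Runs were in duplicate, with samples taken up to 1 h and quenched with acetonitrile containing internal standard. Loss of compound was followed by LC-MS/MS.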

[7] = AUC(0 to last) in Sprague-Dawley rat at 1 mg/kg, iv administered as bolus injection measured under fasted conditions by LC-MS/MS analysis; type: ADME, organism-based; set-up: time 0 - last, dose 1 mg/kg, route intravenous; details: plasma
Method in brief: (§4)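 Male Sprague-Dawley rats (280–330 g), jugular vein cannulated, fasted overnight until 4 h post-dose. Single tail-vein bolus of 0.1, 1, 10 or 30 mg/kg in 50 mM HEPES buffered saline, pH 7.4. Blood drawn 0–24 h into heparin tubes containing NEM. Plasma quantified by LC-MS/MS after NEM derivatization. Noncompartmental analysis: AUClast by linear trapezoidal rule, Cl = dose/AUC0-∞. Mean ± S.D., n = 4–9.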

[8] = AUC(0 to infinity) in Sprague-Dawley rat at 1 mg/kg, iv administered as bolus injection measured under fasted conditions by LC-MS/MS analysis; type: ADME, organism-based; set-up: time infinity, dose 1 mg/kg, route intravenous; details: plasma; method in brief: as §4
[9] = species: Rattus norvegicus; experiment: Drug recovery in Sprague-Dawley rat plasma stability experiment; details: in vitro
[10] = Apparent volume of distribution in cynomolgus monkey at 5 mg/kg, po by LC-MS/MS analysis; type: ADME, organism-based, Macaca fascicularis; set-up: dose 5 mg/kg, route oral; details: in vivo
Method in brief: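 Cynomolgus monkeys (n = 3) dosed orally at a nominal 5 mg/kg in TCEP-treated 50 mM HEPES solution. Blood taken via iliac or femoral arterial cannula up to 9 days into heparin/NEM tubes. Plasma analyzed by LC-MS/MS. Cl/F and Vd/F derived noncompartmentally.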

[11] = AUC(0 to last) in Sprague-Dawley rat at 10 mg/kg, iv by LC-MS/MS analysis; type: ADME, organism-based; set-up: time 0 - last, dose 10 mg/kg, route intravenous; details: plasma
Method in brief: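 Male Sprague-Dawley rats dosed intravenously at 10 mg/kg (n = 6). Blood sampling extended to 7 days into heparin tubes containing NEM. Plasma assayed for parent and homodisulfide by LC-MS/MS, calibration range 1–5000 ng/ml. Noncompartmental analysis, t1/2 = 0.693/λz. Mean ± S.D.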

[12] = Metabolic stability in Sprague-Dawley rat plasma assessed as compound remaining at 5 uM after 1 hr by LC-MS/MS analysis; type: ADME, cell-free; details: read-out: Stability
Method in brief: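 Compound at 5 and 10 µM was incubated at 37°C in Sprague-Dawley rat or cynomolgus monkey plasma. Aliquots taken at 0, 30 and 60 min were quenched with acetonitrile and analyzed by LC-MS/MS. Percent remaining = analyte/internal-standard area ratio at time t divided by that at time 0.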

[13] = Cmax in Sprague-Dawley rat sciatic nerve at 10 mg/kg, po administered as single dose measured per gm of tissue by LC-MS/MS analysis; type: ADME, organism-based; set-up: dose 10 mg/kg, route oral; method in brief: as §1
[14] = Phase 1 metabolic stability in monkey liver microsomes assessed as compound remaining at 10 uM measured for 1 hr by LC-MS/MS analysis in absence of cofactors; type: ADME, Macaca mulatta; details: rhesus monkey, read-out: Stability; method in brief: as §3
[15] = Tmax in Sprague-Dawley rat at 1 mg/kg, po administered via gavage measured under fasted conditions by LC-MS/MS analysis; type: ADME, organism-based; set-up: dose 1 mg/kg, route oral; details: in vivo; method in brief: as §2
[16] = AUC(0 to last) in Sprague-Dawley rat at 0.1 mg/kg, iv administered as bolus injection measured under fasted conditions by LC-MS/MS analysis; type: ADME, organism-based; set-up: time 0 - last, dose 0.1 mg/kg, route intravenous; details: plasma; method in brief: as §4
[17] = test system: Rattus norvegicus; experiment: Analgesic activity in Sprague-Dawley rat chronic constriction injury model assessed as change in paw withdrawal latency at 10 mg/kg/day, po (reference value: -3.11 +/-0.34 s); type: functional
[18] = test system: Cynomolgus monkey; experiment: AUC(0 to infinity) in cynomolgus monkey at 5 mg/kg, iv administered as bolus injection by LC-MS/MS analysis; type: ADME, organism-based, Macaca fascicularis, Plasma; set-up: time infinity, dose 5 mg/kg, route intravenous; details: in vivo
Method in brief: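 Cynomolgus monkeys (n = 3) given a 5 mg/kg intravenous bolus via cephalic or saphenous vein. Dosing solution in 50 mM HEPES, TCEP-treated. Arterial cannula blood collected up to 9 days into heparin/NEM tubes. Plasma assayed by LC-MS/MS. Noncompartmental analysis.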

[19] = AUC(0 to infinity) in Sprague-Dawley rat at 30 mg/kg, po administered via gavage measured under fasted conditions by LC-MS/MS analysis; type: ADME, organism-based; set-up: time infinity, dose 30 mg/kg, route oral; details: plasma
Method in brief: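 Fasted male Sprague-Dawley rats (280–330 g) received 0.1, 1, 10 or 30 mg/kg by oral gavage in 50 mM HEPES buffered saline, pH 7.4. Blood drawn at 0.25–24 h into heparin/NEM tubes; plasma analyzed by LC-MS/MS. Cmax taken as observed. AUC by linear trapezoidal rule with extrapolation by λz. Cl/F and Vd/F reported. Mean ± S.D., n = 4–9.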

Cmax [1]: 453 ng/g | Tmax [2]: 61.8 min | remaining at 1 h, 10 µM [3]: > 90% | Vd [4]: 0.2 L/kg | bioavailability [5]: 39.1% | remaining at 1 h, 10 µM [6]: > 90% | AUC(0-t) [7]: 12.7 µg·h/mL | AUC(0-inf) [8]: 13 µg·h/mL | Drug recovery [9]: 60% | Vd/F [10]: 0.79 L/kg | AUC(0-t) [11]: 86.7 µg·h/mL | remaining at 1 h, 5 µM [12]: 55% | Cmax [13]: 203 ng/g | remaining at 1 h, 10 µM [14]: > 90% | Tmax [15]: 34.8 min | AUC(0-t) [16]: 1.8 µg·h/mL | AUC [18]: 63.6221 µg·h/mL | AUC(0-inf) [19]: 76.6 µg·h/mL
SMILES: O=C(O)c1cccc(-c2cccc(CCS)c2C(=O)O)c1
Time [17]: -0.55 s
